Test results: ChEMBL document CHEMBL5715960, “Epigenetic Co-Deregulation of EZH2/TET1 is a Senescence-Countering, Actionable Vulnerability in Triple-Negative Breast Cancer” (Theranostics, 2019)
Active and inactive are the calls of the source. The rule behind the calls is not given here.

Columns and labels:
MDA-MB-231 [1] = assay: Antiproliferative activity against human MDA-MB-231 cells assessed as downregulation of cyclin A by immunoblot analysis; type: functional, cell-based
Procedure, shortened: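 Cells exposed to GSK343 at 2 µM (standard level unless stated otherwise), lysed and immunoblotted; α-tubulin and total H3 as loading controls.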

MCF7 [2] = assay: Cytotoxicity against human MCF7 cells at 0.5 to 2 uM for 2 days by Guava viacount assay; type: toxicity, cell-based; details: mcf7, 48 h, dose 0.5-2 µM, time 2 day
Procedure, shortened: (§1)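 Cells plated at 2 × 10^4 (24-well) or 1 × 10^5 (12-well), exposed to a range of GSK343 concentrations for 2 days against DMSO solvent control; cell number and viability read by Guava ViaCount flow cytometry, relative to DMSO. Triplicate; mean ± SD.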

MDA-MB-436 [3] = assay: In vivo activation of TET1 in Crl:NU-Foxn1-nu/nu mouse xenografted with human MDA-MB-436 cells at 5 mg/kg, ip in presence of adriamycin treated for 21 days; type: functional, organism-based; details: time 21.0 day
MCF7 [4] = assay: Effect on human MCF7 cells assessed as increase in TET2 transcription by qRT-PCR analysis; type: functional, cell-based
Procedure, shortened: (§2)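 qRT-PCR of TET1, TET2 and TET3 transcripts in breast cancer cells exposed to GSK343 (2 µM unless otherwise indicated), shown relative to DMSO-treated cells. Mean ± SD, triplicate unless stated.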

MDA-MB-231 [5] = assay: Effect on human MDA-MB-231 cells assessed as decrease in H3K27me3 level at 2 uM in presence of adriamycin by immunoblot analysis; type: functional, cell-based
Procedure, shortened: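 Immunoblot of MDA-MB-231 and MCF7 lysates after 0.005 µg/ml adriamycin with or without 2 µM GSK343, or DMSO. α-Tubulin and total H3 used as loading controls.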

MDA-MB-231 [6] = assay: Antiproliferative activity in human MDA-MB-231 cells assessed as increase in SA-beta-gal positive cells at 2 uM for 5 days by SA-beta-gal staining analysis; type: functional, cell-based; details: time 5.0 day
Procedure, shortened: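 GSK343 2 µM or DMSO for 5 days, then chromogenic SA-β-gal staining and counting of positive cells. Triplicate; mean ± SD.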

MDA-MB-436 [7] = assay: Effect on […] in human MDA-MB-436 cells assessed as repression in TET1 promoter H3K27me3 by ChiP-qPCR analysis; type: functional, cell-based
Procedure, shortened: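 ChIP-qPCR on MDA-MB-231 and MDA-MB-436 cells exposed to GSK343 or DMSO. Chromatin pulled down with anti-H3K27me3 antibody and amplified with primers specific for the TET1 promoter. Input (no immunoprecipitation) serves as internal control and anti-IgG as negative control. Mean ± SD, triplicate unless stated.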

BT-474 [8] = assay: Induction of cell cycle arrest in human BT-474 cells assessed as accumulation of cells at G1 phase measured at 2 uM by BrdU/PI staining based flow cytometric analysis (reference value: 60.8%); type: functional
MDA-MB-436 [9] = assay: Antiproliferative activity in human MDA-MB-436 cells expressing vector assessed as increase in SA-beta-gal positive cells by SA-beta-gal staining analysis (reference value: 10.3+/-3.7%); type: functional
MDA-MB-436 [10] = assay: Effect on human MDA-MB-436 cells assessed as increase in TET1 mRNA level by qRT-PCR analysis
MDA-MB-436 [11] = assay: Induction of apoptosis in human MDA-MB-436 cells xenografted in Crl:NU-Foxn1-nu/nu mouse assessed as apoptotic cells in tumor administered at 5 mg/kg, ip in presence of adriamycin treated for 21 days by TUNEL staining analysis; type: functional, organism-based; details: time 21.0 day
Procedure, shortened: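 TUNEL staining of xenograft tumor sections. Dosing started when tumors reached about 50 mm3: twice-weekly intraperitoneal GSK343 5 mg/kg, adriamycin 1 mg/kg, the combination, or DMSO solvent control, for 21 days.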

MCF7 [12] = assay: Induction of cell cycle arrest in human MCF7 cells assessed as accumulation of cells at G1 phase measured at 2 uM by BrdU/PI staining based flow cytometric analysis (reference value: 65.2%); type: functional
MDA-MB-231 [13] = assay: Antiproliferative activity in human MDA-MB-231 cells expressing vector assessed as increase in SA-beta-gal positive cells by SA-beta-gal staining analysis (reference value: 6.5+/-4%); type: functional
BT-474 [14] = assay: Effect on human BT-474 cells assessed as increase in TET3 transcription by qRT-PCR analysis; type: functional, cell-based; procedure, shortened: as §2
MDA-MB-361 = assay: Cytotoxicity against human MDA-MB-361 cells assessed as increase in cell death at 10 uM for 2 days by Guava viacount assay; type: toxicity, cell-based; details: mda-mb-361, 48 h, time 2 day; procedure, shortened: as §1
MDA-MB-231 [15] = assay: Effect on human MDA-MB-231 cells expressing shTET1 assessed as reduction in PCNA by immunoblot analysis; type: functional, cell-based
BT-474 [16] = assay: Effect on human BT-474 cells assessed as increase in TET1 transcription by qRT-PCR analysis; type: functional, cell-based; procedure, shortened: as §2
MDA-MB-436 [17] = assay: Effect on human MDA-MB-436 cells expressing shTET1 assessed as increase in H3K9me3 cascade by immunoblot analysis; type: functional, cell-based
BT-474 [18] = assay: Upregulation of TP53 gene in human BT-474 cells at 2 uM by qRT-PCR analysis; type: functional, cell-based
Procedure, shortened: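 Relative transcript levels measured by qRT-PCR in cells treated with 2 µM inhibitor, normalised to DMSO-treated control cells. Triplicate experiments unless stated otherwise; mean ± SD reported; unpaired two-tailed Student's t-test at p < 0.05.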

MDA-MB-231 [19] = assay: Antiproliferative activity in human MDA-MB-231 cells assessed as increase in C12FDG based fluorescent SA-beta-gal positive cells at 2 uM in presence of adriamycin by FACS analysis; type: functional, cell-based
Procedure, shortened: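 Cells given 0.005 µg/ml adriamycin with or without 2 µM GSK343, or DMSO; SA-β-gal activity detected with C12FDG fluorescent substrate by flow cytometry, reported as percent positive cells. Mean ± SD.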

BT-474 [20] = assay: Induction of cell cycle arrest in human BT-474 cells assessed as accumulation of cells at S phase measured at 2 uM by BrdU/PI staining based flow cytometric analysis (reference value: 28.6%); type: functional
MDA-MB-436 [21] = assay: Downregulation of EZH2 in human MDA-MB-436 cells at 2 uM for 2 days by immunoblot analysis; type: functional, cell-based; details: time 2.0 day
MDA-MB-436 [22] = assay: Effect on human MDA-MB-436 cells assessed as apoptotic phenotype by measuring increase in BAX expression level at 2 uM in presence of adriamycin by immunoblot analysis; type: functional, cell-based
Procedure, shortened: (§3)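 Immunoblot of cell lysates after 0.05 µg/ml adriamycin alone, with 2 µM GSK343, or DMSO. α-Tubulin and total H3 used as loading controls.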

MCF7 [23] = assay: Effect on human MCF7 cells assessed as increase in TET3 transcription by qRT-PCR analysis; type: functional, cell-based; procedure, shortened: as §2
MDA-MB-436 [24] = assay: Effect on human MDA-MB-436 cells assessed as apoptotic phenotype by measuring increase in p53 expression level at 2 uM in presence of adriamycin by immunoblot analysis; type: functional, cell-based; procedure, shortened: as §3
MDA-MB-231 [25] = assay: Effect on human MDA-MB-231 cells assessed as increase in TET1 mRNA level by qRT-PCR analysis
MCF7 [26] = assay: Cytotoxicity against human MCF7 cells assessed as increase in cell death at 10 uM for 2 days by Guava viacount assay; type: toxicity, cell-based; details: mcf7, 48 h, time 2 day; procedure, shortened: as §1

CCCc1cc(C)[nH]c(=O)c1CNC(=O)c1cc(-c2ccnc(N3CCN(C)CC3)c2)cc2c1cnn2C(C)C
Activity (MDA-MB-231 [1]): Active | Activity (MCF7 [2]): Non-Toxic | Activity (MDA-MB-436 [3]): Active | Activity (MCF7 [4]): inactive | Activity (MDA-MB-231 [5]): Active | Activity (MDA-MB-231 [6]): Active | Activity (MDA-MB-436 [7]): Active | Activity (BT-474 [8]): 56.8% | Activity (MDA-MB-436 [9]): 46.4% | Activity (MDA-MB-436 [10]): Active | Activity (MDA-MB-436 [11]): Active | Activity (MCF7 [12]): 66.1% | Activity (MDA-MB-231 [13]): 45.6% | Activity (BT-474 [14]): inactive | Activity (MDA-MB-361): Non-Toxic | Activity (MDA-MB-231 [15]): inactive | Activity (BT-474 [16]): inactive | Activity (MDA-MB-436 [17]): inactive | Activity (BT-474 [18]): inactive | Activity (MDA-MB-231 [19]): Active | Activity (BT-474 [20]): 26.8% | Activity (MDA-MB-436 [21]): Active | Activity (MDA-MB-436 [22]): Active | Activity (MCF7 [23]): inactive | Activity (MDA-MB-436 [24]): Active | Activity (MDA-MB-231 [25]): Active | Activity (MCF7 [26]): Non-Toxic
